Results: ChEMBL document CHEMBL4393735, “Molecular modelling, synthesis, and biological evaluations of a 3,5-disubstituted isoxazole fatty acid analogue as a PPARα-selective agonist” (Bioorg Med Chem, 2019)
Calls of active or inactive are those of the source.

Columns and labels:
[1] = tested on: SGBS; assay: Upregulation of FABP4 gene expression in human preadipocyte derived from Simpson-Golabi-Behmel syndrome (SGBS) patient at 25 uM measured for 12 days by qRT-PCR analysis; type: functional, cell-based
Method in brief: (§1)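 SGBS cells were differentiated with serum-free induction medium containing 25 μM test agent, 2 μM rosiglitazone or 0.1% DMSO from day 0. IBMX and dexamethasone were removed on day 4 and medium was renewed on day 8. RNA was taken on days 0, 4, 8 and 12 for qPCR, normalized to TBP and to day 0. At least three biological replicates in duplicate, two-way ANOVA with Bonferroni.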

[2] = target: T1, Peroxisome proliferator-activated receptor alpha (Homo sapiens) (UniProt Q07869); assay: Agonist activity at PPARalpha in human Huh7 cells assessed as PPARA mRNA expression at 50 uM measured after 18 hrs by qRT-PCR analysis; type: cell-based
T1 sequence (whole entry): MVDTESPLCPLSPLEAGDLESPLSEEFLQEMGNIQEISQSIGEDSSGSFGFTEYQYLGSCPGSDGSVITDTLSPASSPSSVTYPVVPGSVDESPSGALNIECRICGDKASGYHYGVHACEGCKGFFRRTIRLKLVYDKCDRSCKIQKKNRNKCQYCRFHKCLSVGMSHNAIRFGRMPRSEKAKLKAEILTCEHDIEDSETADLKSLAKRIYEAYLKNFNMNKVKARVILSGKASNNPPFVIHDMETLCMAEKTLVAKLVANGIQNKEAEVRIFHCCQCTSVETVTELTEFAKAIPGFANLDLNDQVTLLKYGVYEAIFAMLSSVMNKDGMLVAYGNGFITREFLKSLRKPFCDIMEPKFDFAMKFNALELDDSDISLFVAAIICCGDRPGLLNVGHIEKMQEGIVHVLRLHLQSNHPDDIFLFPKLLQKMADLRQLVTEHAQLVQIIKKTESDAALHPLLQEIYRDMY
Method in brief: (§2)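 Treatment for 18 h at 50 μM (or 1 μM for the 1 μM agents), DMSO vehicle. Harvested for qPCR. mRNA normalized to TBP by the comparative threshold method, expressed relative to DMSO control. Two biological replicates run in duplicate, mean ± SEM. Primary hepatocytes came from male C57BL/6N mice aged 7–8 weeks, isolated by portal-vein perfusion and digestion, seeded on collagen I and used on day 2. HuH-7 cells were kept in DMEM with 10% FBS and ITS.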

[3] = tested on: SGBS; assay: Upregulation of PPARgamma gene expression in human preadipocyte derived from Simpson-Golabi-Behmel syndrome (SGBS) patient at 25 uM measured for 12 days by qRT-PCR analysis; type: functional, cell-based
Method in brief: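 SGBS cells grown 4 days in biotin/D-pantothenate medium, then differentiated without FBS (apo-transferrin, insulin, T3, hydrocortisol, IBMX, dexamethasone) with 25 μM compound or 0.1 % DMSO added from day 0. After 4 days, switched to maintenance medium without IBMX/dexamethasone, renewed day 8. qPCR on days 0, 4, 8, 12, normalized to TBP (comparative threshold) and to day 0. Minimum three biological replicates in duplicate, mean ± SEM.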

[4] = tested on: SGBS; assay: Upregulation of ADIPOQ gene expression in human preadipocyte derived from Simpson-Golabi-Behmel syndrome (SGBS) patient at 25 uM measured for 12 days by qRT-PCR analysis; type: functional, cell-based; method in brief: as §1
[5] = tested on: SGBS; assay: Upregulation of CEBPA gene expression in human preadipocyte derived from Simpson-Golabi-Behmel syndrome (SGBS) patient at 25 uM measured for 12 days by qRT-PCR analysis; type: functional, cell-based; method in brief: as §1
[6] = tested on: SGBS; assay: Upregulation of ACSL1 gene expression in human preadipocyte derived from Simpson-Golabi-Behmel syndrome (SGBS) patient at 25 uM measured for 12 days by qRT-PCR analysis; type: functional, cell-based; method in brief: as §1
[7] = target: T2, Peroxisome proliferator-activated receptor alpha (Mus musculus) (UniProt P23204); assay: Agonist activity at PPARalpha in C57BL/6N mouse primary hepatocytes assessed as SCD1 mRNA expression at 50 uM measured after 18 hrs by qRT-PCR analysis; type: cell-based; method in brief: as §2
T2 sequence (whole entry): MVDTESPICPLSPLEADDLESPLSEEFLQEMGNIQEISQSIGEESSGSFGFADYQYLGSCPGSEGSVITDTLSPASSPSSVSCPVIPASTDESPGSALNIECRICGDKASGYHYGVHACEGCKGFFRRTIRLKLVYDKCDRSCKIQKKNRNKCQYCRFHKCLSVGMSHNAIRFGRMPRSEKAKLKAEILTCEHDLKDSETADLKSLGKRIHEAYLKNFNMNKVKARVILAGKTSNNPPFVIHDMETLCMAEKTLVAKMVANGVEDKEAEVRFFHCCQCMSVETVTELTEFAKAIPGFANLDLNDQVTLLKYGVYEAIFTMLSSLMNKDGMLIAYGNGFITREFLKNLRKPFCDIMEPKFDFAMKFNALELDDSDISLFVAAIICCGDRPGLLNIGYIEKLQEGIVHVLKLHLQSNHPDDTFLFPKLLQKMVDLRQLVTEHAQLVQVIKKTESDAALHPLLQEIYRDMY

[8] = target: T2, Peroxisome proliferator-activated receptor alpha (Mus musculus); assay: Agonist activity at PPARalpha in C57BL/6N mouse primary hepatocytes assessed as PPARA mRNA expression at 50 uM measured after 18 hrs by qRT-PCR analysis; type: cell-based; method in brief: as §2
[9] = target: T1, Peroxisome proliferator-activated receptor alpha (Homo sapiens); assay: Agonist activity at PPARalpha in human Huh7 cells assessed as SREBF1 mRNA expression at 50 uM measured after 18 hrs by qRT-PCR analysis; type: cell-based; method in brief: as §2
[10] = tested on: SGBS; assay: Upregulation of PLIN1 gene expression in human preadipocyte derived from Simpson-Golabi-Behmel syndrome (SGBS) patient at 25 uM measured for 12 days by qRT-PCR analysis; type: functional, cell-based; method in brief: as §1
[11] = tested on: SGBS; assay: Induction of adipocyte differentiation in human preadipocyte derived from Simpson-Golabi-Behmel syndrome (SGBS) patient assessed as lipid accumulation at 25 uM measured for 12 days by Oil red O staining based microscopic analysis; type: functional, cell-based
Method in brief: (§3)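 Differentiation of SGBS preadipocytes was started in serum-free medium with transferrin, insulin, T3, hydrocortisol, IBMX and dexamethasone, plus 25 μM test agent, 2 μM rosiglitazone or 0.1% DMSO. On day 4 medium was switched to lack IBMX and dexamethasone, and it was renewed on day 8. Cells were fixed with 4% PFA and stained with 0.3% Oil Red O on days 0, 4, 8 and 12, then photographed.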

[12] = tested on: SGBS; assay: Upregulation of CD36 gene expression in human preadipocyte derived from Simpson-Golabi-Behmel syndrome (SGBS) patient at 25 uM measured for 12 days by qRT-PCR analysis; type: functional, cell-based; method in brief: as §1
[13] = target: T1, Peroxisome proliferator-activated receptor alpha (Homo sapiens); assay: Agonist activity at PPARalpha in human Huh7 cells assessed as SCD1 mRNA expression at 50 uM measured after 18 hrs by qRT-PCR analysis; type: cell-based; method in brief: as §2
[14] = tested on: SGBS; assay: Upregulation of ANGPTL4 gene expression in human preadipocyte derived from Simpson-Golabi-Behmel syndrome (SGBS) patient at 25 uM measured for 12 days by qRT-PCR analysis; type: functional, cell-based; method in brief: as §1
[15] = target: T2, Peroxisome proliferator-activated receptor alpha (Mus musculus); assay: Agonist activity at PPARalpha in C57BL/6N mouse primary hepatocytes assessed as SREBF1 mRNA expression at 50 uM measured after 18 hrs by qRT-PCR analysis; type: cell-based; method in brief: as §2
[16] = tested on: SGBS; assay: Upregulation of PLIN1 gene expression in human preadipocyte derived from Simpson-Golabi-Behmel syndrome (SGBS) patient at 2 uM measured for 12 days by qRT-PCR analysis; type: functional, cell-based; method in brief: as §1
[17] = tested on: SGBS; assay: Upregulation of PPARgamma gene expression in human preadipocyte derived from Simpson-Golabi-Behmel syndrome (SGBS) patient at 2 uM measured for 12 days by qRT-PCR analysis; type: functional, cell-based; method in brief: as §1
[18] = target: T2, Peroxisome proliferator-activated receptor alpha (Mus musculus); assay: Agonist activity at PPARalpha in C57BL/6N mouse primary hepatocytes assessed as activation of Srebf1 mRNA expression at 1 uM measured after 18 hrs by qRT-PCR analysis; type: cell-based; method in brief: as §2
[19] = tested on: SGBS; assay: Upregulation of ADIPOQ gene expression in human preadipocyte derived from Simpson-Golabi-Behmel syndrome (SGBS) patient at 2 uM measured for 12 days by qRT-PCR analysis; type: functional, cell-based; method in brief: as §1
[20] = tested on: SGBS; assay: Upregulation of ANGPTL4 gene expression in human preadipocyte derived from Simpson-Golabi-Behmel syndrome (SGBS) patient at 2 uM measured for 12 days by qRT-PCR analysis; type: functional, cell-based; method in brief: as §1
[21] = tested on: SGBS; assay: Upregulation of CD36 gene expression in human preadipocyte derived from Simpson-Golabi-Behmel syndrome (SGBS) patient at 2 uM measured for 12 days by qRT-PCR analysis; type: functional, cell-based; method in brief: as §1
[22] = target: T2, Peroxisome proliferator-activated receptor alpha (Mus musculus); assay: Agonist activity at PPARalpha in C57BL/6N mouse primary hepatocytes assessed as activation of PPARalpha mRNA expression at 1 uM measured after 18 hrs by qRT-PCR analysis; type: cell-based; method in brief: as §2
[23] = tested on: SGBS; assay: Upregulation of CEBPA gene expression in human preadipocyte derived from Simpson-Golabi-Behmel syndrome (SGBS) patient at 2 uM measured for 12 days by qRT-PCR analysis; type: functional, cell-based; method in brief: as §1
[24] = tested on: SGBS; assay: Upregulation of FABP4 gene expression in human preadipocyte derived from Simpson-Golabi-Behmel syndrome (SGBS) patient at 2 uM measured for 12 days by qRT-PCR analysis; type: functional, cell-based; method in brief: as §1
[25] = tested on: SGBS; assay: Upregulation of ACSL1 gene expression in human preadipocyte derived from Simpson-Golabi-Behmel syndrome (SGBS) patient at 2 uM measured for 12 days by qRT-PCR analysis; type: functional, cell-based; method in brief: as §1
[26] = target: T2, Peroxisome proliferator-activated receptor alpha (Mus musculus); assay: Agonist activity at PPARalpha in C57BL/6N mouse primary hepatocytes assessed as activation of Scd1 mRNA expression at 1 uM measured after 18 hrs by qRT-PCR analysis; type: cell-based; method in brief: as §2
[27] = tested on: SGBS; assay: Induction of adipocyte differentiation in human preadipocyte derived from Simpson-Golabi-Behmel syndrome (SGBS) patient assessed as lipid accumulation at 2 uM measured for 12 days by Oil red O staining based microscopic analysis; type: functional, cell-based; method in brief: as §3
[28] = target: T1, Peroxisome proliferator-activated receptor alpha (Homo sapiens); assay: Agonist activity at PPARalpha in human Huh7 cells assessed as SREBF1 mRNA expression at 1 uM measured after 18 hrs by qRT-PCR analysis; type: cell-based; method in brief: as §2
[29] = target: T1, Peroxisome proliferator-activated receptor alpha (Homo sapiens); assay: Agonist activity at PPARalpha in human Huh7 cells assessed as SCD1 mRNA expression at 1 uM measured after 18 hrs by qRT-PCR analysis; type: cell-based; method in brief: as §2
[30] = target: T2, Peroxisome proliferator-activated receptor alpha (Mus musculus); assay: Agonist activity at PPARalpha in C57BL/6N mouse primary hepatocytes assessed as activation of Cpt1a mRNA expression at 1 uM measured after 18 hrs by qRT-PCR analysis; type: cell-based; method in brief: as §2
[31] = target: T1, Peroxisome proliferator-activated receptor alpha (Homo sapiens); assay: Agonist activity at PPARalpha in human Huh7 cells assessed as PPARA mRNA expression at 1 uM measured after 18 hrs by qRT-PCR analysis; type: cell-based; method in brief: as §2
[32] = target: T1, Peroxisome proliferator-activated receptor alpha (Homo sapiens); assay: Agonist activity at PPARalpha in human Huh7 cells assessed as activation of CPT1A mRNA expression at 1 uM measured after 18 hrs by qRT-PCR analysis; type: cell-based; method in brief: as §2
[33] = target: T2, Peroxisome proliferator-activated receptor alpha (Mus musculus); assay: Agonist activity at PPARalpha in C57BL/6N mouse primary hepatocytes assessed as activation of Cpt1a mRNA expression at 50 uM measured after 18 hrs by qRT-PCR analysis; type: cell-based; method in brief: as §2
[34] = target: T1, Peroxisome proliferator-activated receptor alpha (Homo sapiens); assay: Agonist activity at PPARalpha in human Huh7 cells assessed as activation of CPT1A mRNA expression at 50 uM measured after 18 hrs by qRT-PCR analysis; type: cell-based; method in brief: as §2

Activity [2]	Activity [7]	Activity [8]	Activity [9]	Activity [13]	Activity [15]	Activity [18]	Activity [26]	SMILES	Activity [1]	Activity [3]	Activity [4]	Activity [5]	Activity [6]	Activity [10]	Activity [11]	Activity [12]	Activity [14]	other results
inactive	inactive	Active	inactive	inactive	inactive	–	–	CCCCC/C=C/C(=O)CCCCCCCC(=O)O	Active	Active	Active	Active	Active	Active	Active	Active	Active	–
–	–	–	–	–	–	inactive	inactive	CN(CCOc1ccc(CC2SC(=O)NC2=O)cc1)c1ccccn1 (stereo not given)	–	–	–	–	–	–	–	–	–	Activity [16]: Active; Activity [17]: Active; Activity [19]: Active; Activity [20]: Active; Activity [21]: Active; Activity [22]: Active; Activity [23]: Active; Activity [24]: Active; Activity [25]: Active; Activity [27]: Active
–	–	–	–	–	–	Active	Active	CC(C)(Sc1ccc(CCN(CCCCC2CCCCC2)C(=O)NC2CCCCC2)cc1)C(=O)O	–	–	–	–	–	–	–	–	–	Activity [28]: inactive; Activity [29]: inactive; Activity [30]: Active; Activity [31]: inactive; Activity [32]: Active
inactive	Active	–	inactive	inactive	Active	–	–	Cc1cccc(Nc2cc(Cl)nc(SCC(=O)O)n2)c1C	Active	Active	Active	Active	Active	Active	Active	Active	Active	Activity [33]: Active; Activity [34]: Active
inactive	inactive	Active	inactive	inactive	inactive	–	–	CCCCCCCC(=O)/C=C/CCCCCC(=O)O	Active	Active	Active	Active	Active	Active	Active	Active	Active	–
